High-throughput results: PubChem, several laboratories
KLF5 inh: suppresses KLF5 promoter-driven expression; DLD-1 KLF5 promoter-luciferase reporter, luminescence; inhibition, % at 5 µM; hit rate 0.23% among 290,000;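 active means inhibition above a per-plate limit of that plate's mean compound inhibition plus 3 SD, cut at about 60% in these data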;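 further: 0% = DMSO wells and 100% = LY294002 at 200 µM; higher means less KLF5 promoter-driven luciferase light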
Ba/F3 V617F tox: loss of viability in JAK2V617F-driven Ba/F3 cells. Ba/F3 EpoR-JAK2V617F viability, ATP luminescence. inhibition, % at 5.6 µM. hit rate 1.1% among 220,000. AID 1446;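 active means inhibition above the campaign mean plus 3 SD over all tested compounds, cut at about 24% in these data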;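 further: cytokine-independent growth of Ba/F3 cells driven by EpoR plus mutant JAK2; 0% = DMSO-treated cells and 100% = JAK inhibitor I control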
b-catenin transl: beta-catenin nuclear translocation modulation; HeLa beta-catenin nuclear translocation, immunofluorescence imaging; nuclear translocation activity, % at 5 µM; hit rate 0.3% among 190,000; AID 1665;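 active means nuclear translocation activity above 50% at 5 µM, with a well cell count of 50 or more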;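 further: per-cell ratio of nuclear to cytoplasmic median beta-catenin stain intensity; plate controls were DMSO negative control for no effect and GSK-3 inhibitor IX positive control for full effect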
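Signal – beta-catenin immunofluorescence imaging with DAPI · Test system – human HeLa cell line · Dosing – 5 µM primary single dose, 0.1% DMSO, 0.02–20 µM confirmation series · Measure – % activation, nuclear-to-cytoplasmic median beta-catenin signal ratio per cell · Incubation – 24 h compound exposure at 37°C, 5% CO2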
IEC-6 cytotox: kills IEC-6 intestinal cells in KLF5 counter-screen; AID 1825; IEC-6 cytotoxicity, luminescence viability; inhibition, % at 5 µM; hit rate 0.78% among 290,000; in the data active means inhibition above about 22%;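 further: 0% = plate median of test compound wells and 100% = cytotoxic reference compound wells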
BaF3 tox: reduces parental Ba/F3 cell viability, JAK2V617F counter-screen. AID 1486. hit rate 1.1% among 220,000. CellTiter-Glo ATP luminescence. inhibition, % at 5.6 µM;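 active means inhibition above a per-campaign cutoff, the mean inhibition of all tested compounds plus 3 SD, cut at about 27% in these data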;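 further: 0% = DMSO wells and 100% = JAK Inhibitor I control wells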
MT stabilizer: microtubule stabilizers in HeLa cells; HeLa tubulin immunostaining HCS, 24 h; share of cells brighter than vehicle mean+2SD; % tubulin-high responders, % at 10 µM; hit rate 0.83% among 200,000; AID 2205;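 active means plate Z-score above 3 for both tubulin-high and condensed-nucleus cell shares, with cell loss under 80%, at 10 µM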;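 further: anti alpha tubulin signal scored within the nucleus-defined area of each cell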
* marks the source's active call; other numbers are inactive results; · = no result given. Only some compounds are listed: those with a hit (about 2.1% of all), similar ones and a draw of the others.

SMILES	KLF5 inh	Ba/F3 V617F tox	b-catenin transl	IEC-6 cytotox	BaF3 tox	MT stabilizer
C=C(C)COc1ccc(-c2[nH]ncc2-c2ccc(Br)cc2)c(O)c1	23	10	39	5	4	19*
Oc1[nH]c(N=C2N=c3ccccc3=N2)c2ccccc12	-81	21	-4	77*	6	·
O=C(CN(C(=O)c1ccc(Cl)cc1Cl)N1C(=O)C2C3C=CC(C3)C2C1=O)c1ccc(F)cc1 (configuration not stated)	-6	6	·	4	4	3
COC(=O)c1ccc2nc(Nc3nc4c(F)cc(F)cc4s3)sc2c1	92*	2	-6	10	6	3
c1ccc(N2CCN(c3ccc4nncn4n3)CC2)nc1	19	-1	4	-4	3	4
Cc1oc2ccc(OS(C)(=O)=O)cc2c1C(=O)OC(C)C	-12	42*	·	-12	85*	5
CC(C)COC(=O)c1ccc2c(c1O)C(=O)c1ccccc1C2=O	-37	4	1	2	7	2
O=C(NNC(=O)c1cccc2ccccc12)c1ccc(-c2ccccc2)cc1	-8	-2	0	1	5	4
CC1=NN(C(N)=S)C(=O)C1N=Nc1ccc(O)cc1 (configuration not stated)	-38	37*	-1	7	58*	1
Oc1ccc(N=Nc2ccc(Br)cc2)c(O)c1	-63	-4	26	29*	0	·
Cc1cccc(N2CC(C(=O)Nc3nnc(SCC(=O)N4CCOCC4)s3)CC2=O)c1 (configuration not stated)	-31	·	·	-4	·	·
Cc1ccc(NC(=O)CSc2nc3ccccc3c3nc4ccccc4n23)cc1	-9	1	148*	11	3	33*
CN(C)c1cccc(C(=O)N2CCCC(CCC(=O)N3CCN(c4ccccn4)CC3)C2)c1 (configuration not stated)	-32	·	·	5	·	·
CCC(C)NC(=O)C1CCCN1S(=O)(=O)c1ccc(Cl)cc1 (configuration not stated)	18	-2	0	4	1	2
COc1ccc(CNC(=O)CN(C(=O)c2snc(C(N)=O)c2N)c2ccccc2F)cc1	-14	·	·	0	·	·
COc1cccc(-n2nnnc2SCC(=O)NC2CCCCC2)c1	-20	·	·	6	·	·
COc1cc(S(=O)(=O)n2c(C)nc3ccccc32)ccc1F	-4	0	·	11	7	28*
CC(=O)NC1=C(C#N)C(c2ccccc2)c2c(ccc3ccccc23)O1 (configuration not stated)	-53	1	58*	-1	7	43*
COc1cccc(CNC(=O)CC2Sc3ccccc3NC2=O)c1 (configuration not stated)	-16	1	0	0	59*	1
O=C(CCc1nc(-c2ccccc2F)no1)Nc1ccc(Oc2ccccc2)cc1	-11	1	-2	-2	5	24*
COc1ccc(/C(C)=N/OC/C(O)=C(\C#N)c2nc3ccccc3[nH]2)cc1OC	-23	0	3	-2	7	16*
COC(=O)Cn1ncc2c3ccccc3n(C)c2c1=O	-28	0	-2	-7	90*	2
CC(C)CCNC(=O)c1ccc(OC2CCN(S(=O)(=O)N(C)C)CC2)cc1	-77	11	0	5	27*	3
CC(C)CC1c2[nH]c3ccccc3c2CCN1CCCn1cccn1 (configuration not stated)	-26	2	0	-3	9	4
Cc1cnc(C(=O)Nc2ccc(C(C)C)cc2)cn1	-129	-1	19	-2	-1	18*
SMILES	KLF5 inh	Ba/F3 V617F tox	b-catenin transl	IEC-6 cytotox	BaF3 tox	MT stabilizer
Cc1ccc2nc(-c3ccc(O)c(O)c3)cn2c1	-63	·	·	19	·	·
COC(=O)c1c(C)oc2ccc(N(C(=O)c3ccncc3)S(=O)(=O)c3ccc(C)cc3C)cc12	-27	-1	0	0	6	14*
O=C(Cc1cccs1)N/N=C/C(Br)=C/c1ccccc1	-72	2	0	-2	2	4
Cc1ccc(C(=O)CSc2nnc(CNc3nc(-c4ccccc4)cs3)n2C)cc1	-41	-3	-2	-12	6	2
CCC1=[N+](C)c2cccc3cccc(c23)N1C	-20	37*	-1	0	41*	4
C=CC[N+](C)(C)C/C(Cl)=C(\Cl)c1ccccc1	-19	26*	-2	4	27*	2
O=C1CS/C(=N\c2ccccn2)N1C1CCCCC1	2	-2	-9	1	96*	3
CCCC1=C(C(=O)OCC)C(/C=C/c2ccccc2)n2ncnc2N1 (configuration not stated)	7	4	·	4	10	45*
Cc1ccc2oc(C(=O)NCc3ccc(S(N)(=O)=O)cc3)cc(=O)c2c1	-46	·	·	-13	·	·
CC1CN=C(N(C(=O)Nc2ccccc2)c2ccc(S(=O)(=O)N3CCOCC3)cc2)S1 (configuration not stated)	5	7	0	4	4	3
COc1cc(-c2nnc(SCC(=O)N(Cc3ccccc3)C(C)(C)C)o2)cc(OC)c1OC	-9	2	2	6	96*	2
CC(C)n1c(NCc2ccc(Cl)cc2)nc2ccccc21	-10	0	0	3	-3	·
COc1cc(/C=C2/NC(=O)N(Cc3ccccc3F)C2=O)ccc1O	-15	85*	2	4	65*	2
CCOC(=O)CN1C2=NCCCN2c2ccccc21	-28	-2	0	-1	0	5
Cc1ccc(N(C(=O)CNC(=O)c2ccco2)C(C(=O)NC2CCCCC2)c2cccnc2)cc1C (configuration not stated)	-27	·	·	1	·	·
O=C(CN1C(=O)c2ccccc2S1(=O)=O)c1ccccc1	14	-5	-7	4	0	4
O=C(NCC(=O)N(c1cccc(F)c1)C(C(=O)NC1CCCC1)c1cccnc1)c1ccco1 (configuration not stated)	-6	·	·	1	·	·
Cc1cccn2c(=O)c3cc(C(=O)NCc4ccco4)c(=N)n(CCc4ccccc4)c3nc12	-16	1	-1	-12	-4	·
COc1ccc(-c2nc(-c3ccccn3)ncc2S(C)(=O)=O)cc1	-11	1	-4	2	11	2
O=C(N/N=C/c1ccc2c(c1)OCO2)C1CC1	-74	·	·	0	·	·
COc1ccccc1Nc1cc(N2CCOCC2)c2nonc2c1[N+](=O)[O-]	-6	3	-1	2	2	16*
C=CCOc1c(Cl)cc(CNc2ccc(N(C)C)cc2)cc1OC	-5	-5	4	-8	3	32*
COc1cccc(C(=O)C2=NN(C(C)=O)CC2c2ccco2)c1 (configuration not stated)	-48	-5	-1	4	38*	1
CC(=O)N(C)c1ccc(NC(=S)Nc2cccc3ccccc23)cc1	-76	3	1	8	4	4
COc1ccc(C2=Nn3c(nnc3-c3ccccn3)SC2)cc1	-8	3	-1	3	6	52*
CCc1ccc(N(CC(=O)N2CCOCC2)S(C)(=O)=O)cc1	-30	·	·	0	·	·
